# Screening results (PubChem BioAssay)
# TRPC6 act: mouse TRPC6 channel activation; Q61143; HEK293-TRPC6 membrane potential dye fluorescence; stronger effect = higher value; B-score at 10 µM; 310,000 tested, 0.13% active; AID 2550;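 active means B-score of the integrated fluorescence ratio above library mean plus 3 SD, and starting fluorescence ratio within library mean plus 5 SD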;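 further: higher score means more depolarization so channel activation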
# TRPC4 agonist: TRPC4 (mouse) channel activation; Q9QUQ5; HEK293 TRPC4beta/mu-opioid, Fluo4 calcium fluorescence; stronger effect = higher value; B-score at 10 µM; 310,000 tested, 0.49% active; AID 2237;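 active means B-score above 5 SD of library B-scores, and initial fluorescence ratio not above library mean plus 5 SD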;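 further: positive B-score marks a calcium rise read as TRPC4 activation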
# Target sequence (Q9QUQ5 whole entry, looked up): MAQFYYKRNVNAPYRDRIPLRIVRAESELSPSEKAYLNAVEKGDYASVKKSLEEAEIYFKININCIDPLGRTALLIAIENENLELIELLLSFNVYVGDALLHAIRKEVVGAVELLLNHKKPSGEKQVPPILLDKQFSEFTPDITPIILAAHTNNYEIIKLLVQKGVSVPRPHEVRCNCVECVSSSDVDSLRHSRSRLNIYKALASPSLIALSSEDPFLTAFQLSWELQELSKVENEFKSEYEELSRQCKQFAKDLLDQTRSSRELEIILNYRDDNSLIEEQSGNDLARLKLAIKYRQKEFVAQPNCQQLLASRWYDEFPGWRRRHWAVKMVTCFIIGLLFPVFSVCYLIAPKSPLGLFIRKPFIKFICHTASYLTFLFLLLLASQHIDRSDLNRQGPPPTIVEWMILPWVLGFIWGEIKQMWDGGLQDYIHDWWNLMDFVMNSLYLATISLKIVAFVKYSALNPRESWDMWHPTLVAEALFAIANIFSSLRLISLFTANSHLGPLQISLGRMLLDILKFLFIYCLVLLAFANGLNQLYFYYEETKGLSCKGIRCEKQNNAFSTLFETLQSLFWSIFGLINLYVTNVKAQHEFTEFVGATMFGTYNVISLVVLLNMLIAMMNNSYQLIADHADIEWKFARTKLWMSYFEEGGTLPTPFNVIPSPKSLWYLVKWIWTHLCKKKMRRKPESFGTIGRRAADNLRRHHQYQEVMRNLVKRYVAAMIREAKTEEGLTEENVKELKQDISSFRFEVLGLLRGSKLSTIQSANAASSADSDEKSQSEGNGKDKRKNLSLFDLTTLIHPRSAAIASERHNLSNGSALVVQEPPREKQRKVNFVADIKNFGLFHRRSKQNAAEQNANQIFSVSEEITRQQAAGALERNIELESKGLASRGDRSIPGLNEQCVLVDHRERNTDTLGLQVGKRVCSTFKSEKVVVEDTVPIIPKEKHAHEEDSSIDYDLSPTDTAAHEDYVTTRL
#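 Assay system: HEK293 stable line with TRPC4beta plus mu-opioid receptor. Times: dye 45 min RT, read 110 s. Measured by: kinetic Fluo4 calcium fluorescence. Measure: B score of integrated ratio. Controls: assay buffer as low control, maximal DAMGO as high control.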
# TRPC4 block: blocks the mouse TRPC4 cation channel; 300,000 tested, 0.39% active; AID 2247; B-score at 10 µM; HEK293 TRPC4beta/mu-opioid, DAMGO-evoked Fluo4 calcium flux; stronger effect = lower value;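 active means B-score over 3 SD under the library average, no early fluorescence shift, positive overall ratio signal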
#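 Assay system: HEK293 cells with stable TRPC4beta plus mu-opioid receptor expression; Probe or stimulus: DAMGO in two steps, submaximal then maximal; Dosing: single-point compound dosing; Measured by: Fluo4 calcium-dye fluorescence, kinetic read; Read-out basis: B score from integrated Fluo4 fluorescence ratio.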
# TRPC4 potent: allosteric potentiators of mouse TRPC4 channel. Q9QUQ5. HEK293 TRPC4beta/mu-opioid, DAMGO EC20, Fluo-4 Ca2+ flux; stronger effect = higher value. B-score at 10 µM. 310,000 tested, 0.42% active. AID 2227;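 active means B-score of calcium response area above 5 SD of library B-scores, with initial fluorescence ratio within 5 SD of library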
# TRPC6 inh: mouse TRPC6 channel inhibition; Q61143; 310,000 tested, 1.1% active; B-score at 10 µM; HEK293-TRPC6, membrane potential dye, ACh-evoked depolarization; stronger effect = lower value; AID 2553;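 active means B-score under library mean minus 3 SD, initial fluorescence not abnormally high, positive integrated signal ratio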;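 further: B-score derived from integrated fluorescence ratio over the kinetic read; more negative B-score means stronger inhibition of depolarization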
# TRPC4 sel inh 2: mouse TRPC4 off-target activity of TRPC6 inhibitors, second screen | shares compounds with TRPC6 inh | HEK293 TRPC4/MOR, membrane potential dye fluorescence; channel activated by saturating DAMGO dose | inhibition, % at 10 µM | 920 tested, 42% active;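 active means compounds whose fluorescence signal differed from control wells by over 3 SD, either direction, in both duplicate plates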
# TRPC4 spec: selectivity of TRPC6 inhibitors: effect on mouse TRPC4. shares compounds with TRPC6 inh. AID 2777. activity change, negative = inhibition, % at 10 µM. 920 tested, 61% active. HEK293 TRPC4/mu-opioid, membrane potential fluorescence;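 active means rise or fall in signal beyond 3 SD of buffer-only wells in both replicate plates, either sign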;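 further: integrated kinetic ratio of fluorescence range over baseline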
# HEK293 MPD ctr 2-1: parental HEK293 nonspecific activity of TRPC6 inhibitors, second screen | shares compounds with TRPC6 inh | parental HEK293 membrane potential dye fluorescence; maximal acetylcholine challenge after compound addition | signal change vs control, % at 10 µM | 920 tested, 31% active;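 active means membrane potential signal moving either way by over 3 SD of the maximum-effect control, in both duplicate plates, meaning non-specific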
# HEK293 MPD ctr-1: counter-screen for TRPC6 inhibitors: effect in parental HEK293 cells; shares compounds with TRPC6 inh; parental HEK293 membrane potential dye fluorescence; membrane potential signal change, % at 10 µM; 920 tested, 60% active; AID 2780;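 active means membrane potential signal shifting up or down by more than 3 SD of buffer-only wells, on both duplicate plates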
# HEK293 MPD ctr-2: counter-screen for TRPC6 modulators: effect in parental HEK293 cells | membrane potential dye fluorescence | shares compounds with TRPC6 inh | AID 488924 | 2,400 tested, 51% active | membrane potential signal change, % at 10 µM;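 active means membrane potential signal moves up or down beyond 5 SD from buffer-only wells, on both duplicate plates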
# HEK293 MPD ctr 2-2: second counter-screen for TRPC6 modulators: effect in parental HEK293 cells; shares compounds with TRPC6 inh; membrane potential dye fluorescence; after compound, maximal acetylcholine stimulation; inhibition, % at 10 µM; 2,400 tested, 14% active; AID 488926;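 active means membrane potential signal drops by more than 5 SD from the mean control signal, in both duplicate plates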
# TRPC4 ctr mod: tests whether TRPC6 modulators also affect mouse TRPC4 | shares compounds with TRPC6 inh | HEK293 TRPC4/mu-opioid, membrane potential fluorescence | percent change from control (negative = decrease, positive = increase), % at 10 µM | 2,400 tested, 69% active;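 active means membrane potential signal moved up or down beyond 5 SD of buffer control wells, in both duplicate plates, actives on both sides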
# TRPC4/MOR inh 2: mouse TRPC4 off-target activity of TRPC6 modulators, second screen. 2,400 tested, 55% active. HEK293 TRPC4/mu-opioid, membrane potential dye fluorescence; stimulated with maximal-effect DAMGO. shares compounds with TRPC6 inh. inhibition, % at 10 µM;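 active means drop in membrane potential signal beyond 5 SD of the control wells in both duplicate plates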;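 further: TRPC4 counter screen for TRPC6 hits run under conditions tuned for TRPC6 not TRPC4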
# TRPC6 inh conf: confirmation of mouse TRPC6 inhibitors; shares compounds with TRPC6 inh; HEK293-TRPC6, membrane potential dye, ACh-evoked depolarization; inhibition, % at 10 µM; 3,300 tested, 43% active;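 active means fluorescence ratio falls more than 5 SD below the full-stimulation control mean, in both duplicate runs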;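 further: integrated fluorescence ratio of peak minus minimum over baseline after agonist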
# TRPC6 act confirm: mouse TRPC6 activator confirmation; shares compounds with TRPC6 inh; HEK293-TRPC6 membrane potential dye fluorescence, FDSS; activation, % at 10 µM; 2,800 tested, 11% active; AID 488961;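 active means ratio signal rise beyond 5 SD above unstimulated control wells' mean, seen in both duplicate runs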
# Hits are given with their value; . = inactive; / = no result shown; + = active, no number. Hits are enriched below; roughly 2.3% of the tested compounds scored in any of these assays.
SMILES,TRPC6 act,TRPC4 agonist,TRPC4 block,TRPC4 potent,TRPC6 inh,HEK293 MPD ctr-2,HEK293 MPD ctr 2-2,TRPC4 ctr mod,TRPC4/MOR inh 2,TRPC6 inh conf,TRPC6 act confirm,others
C=CCn1c2ccccc2c2nnc(SCCN3CCCCC3)nc21,.,.,.,.,-8.6,/,/,/,/,.,.,TRPC4 sel inh 2=73%;TRPC4 spec=-14%;HEK293 MPD ctr 2-1=.;HEK293 MPD ctr-1=-154%
CC(CC12CC3CC(CC(C3)C1)C2)NCc1ccccc1O (centres undefined),.,.,.,.,.,/,/,/,/,/,/,
COc1ccc2nc(C)cc(N3CCOCC3)c2c1,.,.,.,.,-12,-428%,100%,-60%,67%,76%,.,
CCc1ccc(C(=O)N2CCCN(C)CC2)s1,.,.,.,.,.,/,/,/,/,/,/,
Cc1ccc(S(=O)(=O)N2CCN(C(=O)C3=COCCO3)CC2)cc1C,.,.,.,.,-6.99,/,/,/,/,.,.,TRPC4 sel inh 2=.;TRPC4 spec=-0.7%;HEK293 MPD ctr 2-1=.;HEK293 MPD ctr-1=.
COC(=O)Cc1c[nH]c2cccc(OCC(O)CN(Cc3ccccc3)C(C)C)c12 (centres undefined),.,.,.,.,-7.2,/,/,/,/,.,.,TRPC4 sel inh 2=72%;TRPC4 spec=0.3%;HEK293 MPD ctr 2-1=.;HEK293 MPD ctr-1=.
CC1CC(OC(=O)C(O)c2ccccc2)CC(C)(C)N1C (centres undefined),.,.,.,.,-5.7,.,.,8.5%,.,56%,.,
Cc1ccc(S(=O)(=O)NCCNc2ccc([N+](=O)[O-])cc2)cc1,.,.,.,.,-5.6,.,.,-14%,.,.,.,
CC(=O)c1cnc(Nc2nc(C)c3ccc(C)cc3n2)nc1C,.,.,.,.,-5.7,-154%,81%,-20%,.,.,.,
O=C(CNCC1CCCO1)Nc1ccc(N2CCCCCC2)cc1 (centres undefined),.,.,.,.,-6.28,.,.,-16.0%,33.0%,.,.,
O=C(OCCN1CCCC1)C1(c2ccccc2)CCCC1,.,.,.,.,-8,/,/,/,/,64%,/,TRPC4 sel inh 2=.;TRPC4 spec=9.8%;HEK293 MPD ctr 2-1=16%;HEK293 MPD ctr-1=13%
O=C(Cc1ccc([N+](=O)[O-])cc1)c1c(O)cc(O)cc1O,.,.,.,.,-5.5,-62%,.,-19%,52%,52%,.,
CCN1CCN(C(=O)c2cc(=O)c3cc(C)ccc3o2)CC1,.,.,.,.,.,/,/,/,/,/,/,
CC(=O)c1ccc(OCCCC(=O)N2CCN(S(=O)(=O)c3ccc(C(C)C)cc3)CC2)cc1,.,.,.,.,-9.2,/,/,/,/,.,/,TRPC4 sel inh 2=.;TRPC4 spec=-0.4%;HEK293 MPD ctr 2-1=.;HEK293 MPD ctr-1=1.7%
CC(=O)Nc1ccc(S(=O)(=O)n2cnc(C)c2)cc1,.,.,.,.,.,/,/,/,/,/,/,
Cc1ccc(C2=Nn3c(COc4ccc(Cl)cc4)nnc3SC2CC(=O)O)cc1 (centres undefined),.,.,.,.,.,/,/,/,/,/,/,
Cc1ccc(S(=O)(=O)N2CCC(=O)N(CCOC(=O)Nc3cc(C)cc(C)c3)CC2)cc1,14.3,.,.,.,-8.28,.,.,12.5%,.,90.0%,141.5%,
COc1ccc(N2CC(C(=O)Nc3ccccc3C(=O)NC3CC3)CC2=O)cc1 (centres undefined),.,.,.,.,.,/,/,/,/,/,/,
Cc1ccc(-c2nc(SCC(=O)c3c(N)n(C)c(=O)n(C)c3=O)n[nH]2)cc1,.,.,.,.,-5.11,.,.,.,.,.,.,
Cc1ccc(C(=O)NCC(=O)OCc2csc(-c3ccccc3)n2)cc1,.,.,.,.,.,/,/,/,/,/,/,
O=C(Nc1ccccc1C(=O)O)c1ccc(NC(=O)c2ccc(Br)o2)cc1,17,.,.,.,.,190%,.,27%,.,.,94%,
COc1ccc(NC2CCCN(C(=O)CCN3Cc4ccccc4C3=O)C2)cc1 (centres undefined),.,.,.,.,.,/,/,/,/,/,/,
O=C(CSc1nc2c(c(=O)n1-c1ccc(Br)cc1)SCC2)NCC1CCCO1 (centres undefined),.,.,.,.,-5,108%,.,25%,32%,51%,/,
NC(=S)N/N=C/c1ccc(-c2cc(Cl)c(Cl)cc2Cl)o1,.,.,.,.,.,/,/,/,/,/,/,
CCN(CC)C(=O)N1CCn2c(nc3ccccc32)C1,.,.,.,.,-5.5,.,.,12%,.,.,.,
SMILES,TRPC6 act,TRPC4 agonist,TRPC4 block,TRPC4 potent,TRPC6 inh,HEK293 MPD ctr-2,HEK293 MPD ctr 2-2,TRPC4 ctr mod,TRPC4/MOR inh 2,TRPC6 inh conf,TRPC6 act confirm,others
COc1ccc(OC)c(Nc2c3ccccc3nc3ccccc23)c1,.,.,-6,.,-6,-182%,.,-30%,70%,53%,.,
Cc1ccc(NC(=O)CSc2nc3ccccc3c(=O)n2CCCC(=O)N2CCCC2)cc1,.,.,.,.,.,/,/,/,/,/,/,
CCSc1nc2sc3c(c2c(=O)n1-c1ccccc1)CCN(C)C3,.,.,.,.,.,/,/,/,/,/,/,
CCOC(=O)Nc1ccc2c(c1)N(C(=O)OC)c1ccccc1CC2,.,.,.,.,.,/,/,/,/,/,/,
CC(C)(Oc1ccc(Cl)cc1)C(=O)NCC(c1cccs1)N1CCOCC1 (centres undefined),.,.,.,.,.,/,/,/,/,/,/,
COc1ccccc1C(c1nnnn1C(C)(C)C)N1CCN(Cc2ccncc2)CC1 (centres undefined),.,.,.,.,.,/,/,/,/,/,/,
CCOC(=O)c1cnc2c(C)c(C)ccc2c1NCCN1CCOCC1,.,.,.,.,-5.8,86%,77%,28%,33%,.,.,
CCc1cccc2c1Sc1ccccc1CC2N1CCNCC1 (centres undefined),.,.,.,.,-5.5,.,.,.,70%,50%,.,
CN(C)CCC(=O)c1ccc(Cl)cc1,.,.,.,.,.,/,/,/,/,/,/,
